In ChEMBL document CHEMBL4261606, “Inhibition of LDL oxidation and inflammasome assembly by nitroaliphatic derivatives. Potential use as anti-inflammatory and anti-atherogenic agents” (Eur J Med Chem, 2018):
Calls of active or inactive are those of the source. The calls are words filed in the database; no cut-off is given here.

What was measured:
[1] = Antioxidant activity assessed as trolox equivalent of AAPH-induced peroxyl radical scavenging activity at 1.3 to 13 uM up to 140 mins by ORAC-FL assay; type: functional
Outline: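 ORAC: fluorescein (7.5 nM) decay (ex 485/em 512 nm) followed 140 min at 37 °C. Peroxyl radicals came from 30 mM AAPH in 75 mM phosphate pH 7.4 with 100 µM DTPA, compounds at 1.3-13 µM. Curves normalised to initial fluorescence, and net AUC versus concentration compared with Trolox standard (1.5-24 µM). Three independent determinations, mean ± SD.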

Plasma [2] = test: Inhibition of AAPH-induced oxidation of human plasma derived LDL assessed as time of delay for initiation of propagation phase by measuring rate of oxygen consumption at 20 uM added before AAPH addition by high-resolution oxygen electrode
Plasma [3] = test: Inhibition of AAPH-induced oxidation of human plasma derived LDL assessed as reversal of rate of oxygen consumption at 20 uM added after beginning of propagation phase by high-resolution oxygen electrode
Mus musculus [4] = species: Mus musculus; test: Antiinflammatory activity in mouse […] cells assessed as reduction in INF-gamma/LPS-induced IL-1beta expression at 5 uM preincubated for 1 hr followed by INF-gamma/LPS addition for 4 hrs by Western blot analysis; type: functional, cell-based
Outline: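 Confluent J774 monolayers preincubated 1 h with compound at 5 µM, then stimulated 4 h at 37 °C, 5% CO₂ with IFN-γ 400 U/mL plus Salmonella enterica LPS 8 µg/mL. Whole-cell lysates resolved by 15% SDS-PAGE and immunoblotted with rabbit anti-IL-1β and Alexa Fluor 680 secondary. Bands quantified by densitometry, with loading checked on paired colloidal-blue gels. Three independent experiments, one-way ANOVA.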

[5] = Cytotoxicity in mouse […] cells assessed as change in cell survival at 0.3 to 5 uM after 2 to 24 hrs by MTT assay; type: cell-based
Outline: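 Confluent J774 cells exposed to compounds in DMEM at 37 °C, 5% CO₂ for 2 h and for 24 h. MTT (0.1 mg/mL in DPBS) then added for 3 h at 37 °C. Formazan dissolved in DMSO/glycine buffer pH 10.5 and absorbance read at 560 nm, with vehicle as reference.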

Mus musculus [6] = species: Mus musculus; test: Antiatherogenic activity in mouse […] cells assessed as foam cell formation by measuring ox-LDL internalization at 2.5 to 5 uM preincubated for 1 hr followed by ox-LDL Dil addition for 4 hrs by Hoechst 3342-staining based fluorescence assay; type: functional
Outline: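 J774 murine macrophages in DMEM with 10% FBS at 80% confluence (~2×10⁵ cells/well) preincubated 1 h with compound (0.3-5 µM range in plate-reader format). DiI-labelled Cu²⁺-oxidised LDL (10 µg/mL) then added for 4 h at 37 °C, 5% CO₂. Cells washed, nuclei stained with Hoechst 3342 (10 µg/mL, 10 min). Read-out is DiI (549/565 nm) to Hoechst (352/461 nm) fluorescence ratio.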

| Structure (SMILES) | Activity [1] [equiv] | also measured |
| --- | --- | --- |
| C/C(=C/c1ccccc1)[N+](=O)[O-] | 0.37 |  |
| O=[N+]([O-])/C=C\c1cccs1 | 0.43 |  |
| CC(Cc1ccc(N(C)C)cc1)[N+](=O)[O-] (stereo unspecified) | 10 | Time (Plasma [2]): 30 min; inhibition (Plasma [3]): Active; Activity (Mus musculus [4]): Active |
| COc1ccc(/C=C\[N+](=O)[O-])cc1 | 0.46 |  |
| CN(C)c1ccc(CC[N+](=O)[O-])cc1 | 13 | Time (Plasma [2]): >40 min; inhibition (Plasma [3]): Active; Activity (Mus musculus [4]): Active |
| C/C(=C/c1ccc(N(C)C)cc1)[N+](=O)[O-] | 5.4 | Activity [5]: Non-Toxic; Time (Plasma [2]): 20 min; inhibition (Plasma [3]): inactive; Activity (Mus musculus [4]): Active; Activity (Mus musculus [6]): inactive |
| O=[N+]([O-])/C=C\c1ccccc1 | 0.29 |  |
| O=[N+]([O-])/C=C\c1ccc(Cl)cc1 | 0.44 |  |
| C/C(=C/c1ccc2c(c1)OCO2)[N+](=O)[O-] | 1.6 |  |
| C/C(=C/c1ccc(Br)cc1)[N+](=O)[O-] | 0.45 |  |
| C/C(=C/c1ccc(Cl)cc1)[N+](=O)[O-] | 0.39 |  |
| CSc1ccc(CC[N+](=O)[O-])cc1 | 2.8 |  |
| O=[N+]([O-])/C=C\c1ccc2c(c1)OCO2 | 0.72 |  |
| O=[N+]([O-])/C=C\c1ccc(Br)cc1 | 0.44 |  |
| C/C(=C/c1cccs1)[N+](=O)[O-] | 0.54 |  |
| CC(=O)Nc1ccc(/C=C\[N+](=O)[O-])cc1 | 0.63 |  |
| CSc1ccc(/C=C\[N+](=O)[O-])cc1 | 3.5 |  |
| CC(=O)Nc1ccc(CC[N+](=O)[O-])cc1 | 0.26 |  |
| COc1ccc(/C=C(/C)[N+](=O)[O-])cc1 | 0.46 |  |
| CN(C)c1ccc(/C=C\[N+](=O)[O-])cc1 | 4.2 | Activity [5]: Non-Toxic; Time (Plasma [2]): 20 min; inhibition (Plasma [3]): inactive; Activity (Mus musculus [4]): Active; Activity (Mus musculus [6]): inactive |
